VIM-2 inh = blocks Pseudomonas aeruginosa VIM-2 metallo-beta-lactamase | inhibition, % at 5.6 µM | AID 1527 | purified VIM-2, nitrocefin hydrolysis, epi-absorbance fluorescence | 0.89% of 290,000 active;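 active means inhibition above the mean of all tested compounds plus 3 SD, cutoff set per screening run, cut at about 7.5% in these data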;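 further: red hydrolysis product quenches plate fluorescence so inhibitors raise well fluorescence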
PABP FP inh = PABP-poly(A) binding inhibition; P11940; PABP-poly(A) RNA binding, fluorescence polarization; calls only at 35 µM; 1% of 290,000 active;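 further: calls also rest on retests at 20 µM and on dose response follow-up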
Target sequence (P11940 whole entry, looked up): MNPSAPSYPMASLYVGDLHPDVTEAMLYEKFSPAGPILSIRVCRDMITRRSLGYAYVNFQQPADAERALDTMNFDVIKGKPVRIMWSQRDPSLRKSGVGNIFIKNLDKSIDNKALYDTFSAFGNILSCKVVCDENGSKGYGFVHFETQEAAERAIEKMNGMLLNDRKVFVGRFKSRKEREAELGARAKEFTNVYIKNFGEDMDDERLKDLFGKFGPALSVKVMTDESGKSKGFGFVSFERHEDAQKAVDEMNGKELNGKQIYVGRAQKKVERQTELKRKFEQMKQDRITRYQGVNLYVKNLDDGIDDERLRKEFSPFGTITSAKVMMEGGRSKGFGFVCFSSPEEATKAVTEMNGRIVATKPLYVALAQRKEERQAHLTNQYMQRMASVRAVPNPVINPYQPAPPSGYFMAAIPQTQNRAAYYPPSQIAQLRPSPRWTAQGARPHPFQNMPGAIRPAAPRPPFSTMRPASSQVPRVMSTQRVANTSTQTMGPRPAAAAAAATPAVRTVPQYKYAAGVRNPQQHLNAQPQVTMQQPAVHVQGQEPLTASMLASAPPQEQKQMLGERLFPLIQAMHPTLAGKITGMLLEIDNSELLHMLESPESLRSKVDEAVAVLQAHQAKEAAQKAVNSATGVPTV
IMP-1 inh = inhibitors of Pseudomonas aeruginosa IMP-1 metallo-beta-lactamase; purified IMP-1, nitrocefin hydrolysis, epi-absorbance fluorescence; inhibition, % at 5.6 µM; 0.45% of 290,000 active; AID 1556;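 active means inhibition above the mean plus 3 SD of all compounds in the same screening run, cut at about 4.5% in these data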
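Test system: recombinant IMP-1 enzyme, purified / Medium: HEPES buffer pH 7.1 with ZnSO4 and Brij 35 / Doses: single dose, 5.6 µM / Times: 25 °C, 15 min preincubation, 25 min reaction / Detection: Epi-absorbance via hydrolysed-nitrocefin quenching of white-plate fluorescence, 480/530 nm, EDTA stop / Evaluation: percent inhibition from optical density relative to buffer-blank wells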
MLLE-PAM2 inh = blocks PAM2 peptide binding to the PABP1 MLLE domain | P11940 | GST-MLLE / FITC-PAM2 fluorescence polarization | inhibition, % at 20 µM | 0.36% of 360,000 active; in the data active means inhibition above about 35%, passing the limit was not always enough
eIF4H FP inh = inhibitors of RNA binding by human eIF4H; Q15056; AID 2012; 0.94% of 290,000 active; eIF4H fluorescence polarization binding assay; inhibition, % at 35 µM;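 further: calls also rest on retests at 20 µM and on dose response follow-up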
Numbers stand for hits; . = inactive; ? = inconclusive; / = not tested or not shown; + = active, no number. Rows were chosen to be rich in hits. Some 2.2% of all compounds tested hit in one or more screens of this group. Unless noted, how the calls were made is not given here.

SMILES	VIM-2 inh	PABP FP inh	IMP-1 inh	MLLE-PAM2 inh	eIF4H FP inh
Cc1cccc(OC(=O)n2c(=S)oc3cc(Cl)ccc32)c1	.	+	.	.	?
COc1ccc2cc([C@H](C)C(=O)N(C)Cc3ccccc3N3CCCC3)ccc2c1	7.8	.	.	.	.
C[n+]1cccc2cccc([O-])c21	.	+	.	.	.
Cc1cc(=O)[nH]c(SCC(=O)NC(C)C2CC3CCC2C3)c1C#N (stereo not drawn)	.	+	.	.	3.3
COC/C=C/C1=CC2=CC(=O)C(C)(OC(=O)c3cnc4ccccc4n3)C(=O)C2=CN1c1ccccc1 (stereo not drawn)	/	+	/	/	63
O=C(Cn1c2[n+](c3ccccc31)CC(O)CS2)c1ccccc1 (stereo not drawn)	.	.	.	.	.
CCCc1nc(SCC(=O)Nc2ccc(N3CCOCC3)cc2)c2ccccc2n1	.	.	.	.	.
O=Cc1c(NCc2ccc(F)cc2)c2ccccc2[nH]c1=O	.	.	.	.	.
CCN(CC)C(=O)n1cnc(-c2ccccc2)c1-c1ccccc1	.	.	.	.	.
COC(=O)c1ccc2c(=O)n(NC(=O)C(c3ccccc3)c3ccccc3)c(=S)[nH]c2c1	.	.	.	38	.
COc1cccc(NC(=O)CCC2CCN(C(=O)c3cccc(NC(C)=O)c3)CC2)c1	.	.	.	.	.
C/C(=N\NC(=O)CN1CCN(c2ccc(F)cc2)CC1)c1ccco1	/	/	/	.	/
CC(C)OC(=O)c1ccc(N)cc1	.	.	.	.	.
O=C(O)CSc1cc(NS(=O)(=O)c2ccc(Cl)cc2)c2ccccc2c1O	.	.	.	40	.
CCC1=NN2C(=N)/C(=C\c3ccc(OCCOc4ccc(NC(C)=O)cc4)cc3)C(=O)N=C2S1	10	.	.	.	.
O=C(O)CN1C(=O)/C(=C\c2cc(Br)ccc2OCc2ccccc2Cl)SC1=S	.	+	.	.	60
CC(C)(C)OC(=O)C[C@H]1C/C=C\C[C@H](CC(=O)NCCO)C(=O)NC[C@H](c2ccccc2)OC1=O	/	/	/	.	/
O=C(CCSc1ccc(Br)cc1)c1ccc(O)cc1	.	.	.	.	.
S=C(NCc1ccccn1)Nc1ccc(Br)cc1Cl	.	.	.	39	.
O=C(CN1CCN(CCN2C(=O)c3cccc4cccc(c34)C2=O)CC1)c1ccc(F)cc1	8.9	.	.	.	.
N#CC1=C(N)Oc2n[nH]c(-c3cccs3)c2C1c1cccs1 (stereo not drawn)	8.2	.	.	.	.
CSc1nc(SCC(=O)O)c2sc3nc(-c4ccccc4)c4c(c3c2n1)CCC4	.	+	64	.	71
Cc1cccc(C)c1NC(=O)CN1C(=O)CCSc2ccc(S(=O)(=O)N3CCCC3)cc21	.	.	.	.	.
Cc1c(C(=O)Nc2ccc3c4c(cccc24)CC3)cccc1[N+](=O)[O-]	.	.	.	.	.
Cc1ccc2[nH]c3nc(SCCN4CCOCC4)nnc3c2c1	.	.	.	.	.
SMILES	VIM-2 inh	PABP FP inh	IMP-1 inh	MLLE-PAM2 inh	eIF4H FP inh
CCOCCCNC(=O)C1CCCN(S(=O)(=O)c2ccc(-n3cnnn3)cc2)C1 (stereo not drawn)	.	.	.	.	.
O=C(NCc1ccco1)c1c2c(nc3ccccc13)CCC2	.	+	.	.	89
Cc1ccc(S(=O)(=O)N2CCCCC2)cc1NC(=O)c1ccco1	/	/	/	.	/
CCCC(=O)N1CCN(c2ccc(NC(=O)c3cccs3)cc2)CC1	.	.	.	.	.
CC1CCN(C(=S)c2ccc(O)cc2)CC1	.	.	.	37	.
C=C(C)C(=O)Nc1cccc(C2=NOC3(C2)C[C@@H](C(N)=O)N(C(=O)c2ccc(OC)cc2)C3)c1 (stereo partly drawn)	/	+	/	.	106
O=C(C1CCCCC1)N1CCN(c2ccnc3cc(Cl)ccc23)CC1	.	.	.	.	.
Cc1cc(=O)n2nc(-c3ccccc3)sc2n1	.	+	.	.	56
COc1ccc(NC(=S)NC(NC(=O)c2cccc(C)c2)C(Cl)(Cl)Cl)c([N+](=O)[O-])c1 (stereo not drawn)	.	.	.	.	.
CC(/C=N/NC(=O)CSc1nnc(SCc2ccccc2)s1)=C\c1ccco1	.	+	.	.	69
Cc1nnc(SCC(=O)Nc2ccccc2)[nH]c1=O	.	.	.	.	.
CCO/C=C/C(O)(CNC(=O)c1ccc(C(C)(C)C)cc1)C(F)(F)F (stereo not drawn)	.	+	.	.	.
OCCCCCNc1ncnc2ccccc12	.	.	.	.	.
Cc1ccc(S(=O)(=O)NNC(=O)c2ccc(F)cc2)cc1	.	.	.	.	.
O=C(NCCCn1ccnc1)C(=O)NCC1OCCN1S(=O)(=O)c1ccc2c(c1)OCCO2 (stereo not drawn)	.	.	5.1	.	.
CC(=O)[C@@H]1[C@@H]2C(=O)N(Cc3ccccc3)C(=O)[C@@H]2C2c3ccccc3C=CN21 (stereo partly drawn)	.	+	.	.	96
C/C(=N\Nc1nc2ccccc2c(=O)n1O)c1ccco1	.	.	.	.	79
COc1cccc(OC)c1C(=O)NC(=S)Nc1cc(-c2nc3ccccc3[nH]2)ccc1Cl	.	.	.	.	+
O=C(O)CN1C(=O)/C(=C\c2cc(Br)ccc2OCc2ccc([N+](=O)[O-])cc2)SC1=S	.	+	.	.	68
O=[N+]([O-])c1cccc(S(=O)(=O)NCCc2cccs2)c1	.	.	.	.	.
O=C1CCC/C=C\C[C@H](CC(=O)N(CCO)Cc2ccccc2)C(=O)N2CCC[C@@H]2CO1	/	/	/	.	/
CCOCCCNC(=O)C(c1ccc(C)cc1)N(Cc1cccs1)C(=O)c1ccccc1O (stereo not drawn)	.	.	.	.	.
CCOC(=O)C(=CNc1nc(-c2ccccc2)c(C(=O)Nc2ccc(-c3ccccc3)cc2)s1)C(=O)OCC	.	.	.	.	.
COc1ccc(NC(=S)NC(NC(=O)c2cccc(Cl)c2)C(Cl)(Cl)Cl)c([N+](=O)[O-])c1 (stereo not drawn)	.	.	.	38	.
COc1ccc(N2C(=O)[C@@H]3[C@H](C2=O)[C@H]2c4ccccc4C=CN2[C@@H]3C(=O)Nc2ccccc2)cc1	.	?	42	.	?
SMILES	VIM-2 inh	PABP FP inh	IMP-1 inh	MLLE-PAM2 inh	eIF4H FP inh
CC1C2(C)OC(=N)C(C#N)(C(C)O2)C1(C#N)C#N (stereo not drawn)	.	.	.	64	.
Cc1ccc(S(=O)(=O)C(C#N)c2nc3ccccc3nc2N2CCN(C)CC2)cc1C (stereo not drawn)	.	+	.	.	122
CNC(=O)c1c(N)sc2c1CCCCC2	.	+	.	/	124
Cc1ccc(NC2=CC(=O)CC(c3ccco3)C2)c(N)c1 (stereo not drawn)	.	+	.	.	104
COc1cc(NS(=O)(=O)c2ccc(Cl)cc2)c(C(=O)O)cc1OC	.	.	.	.	.
COc1ccc(NC(=O)NNC(=O)CCc2ccc(O)c(O)c2)cc1OC	.	.	.	.	57
COc1ccc(NC(=O)NNC(=O)c2ccc(-c3ccccc3)cc2)cc1	.	.	4.9	.	.
Cc1cccc(OCC(=O)NCC(C)(C)N2CCOCC2)c1	/	/	/	.	/
CCC(C)[C@H](N)c1cn([C@@H](CCCCN)C(=O)N2CCNCC2)nn1 (stereo partly drawn)	.	+	.	.	.
COc1ccc(NC(=O)c2cc3c(Cl)nc4ccccc4c3s2)cc1OC	.	.	.	.	.
